This is an account of results in the array DNA melting data of Ke et al. (doi:10.1101/2024.01.08.574731).

Data set [1] can be described thus: folding enthalpy; higher = less favourable; fluorescence melt of hairpins on a sequencing array, two-state fit. As to conditions: sodium 0.088 M. Put shortly: (§1)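 Bootstrapped two-state fits yielded melting temperature and folding enthalpy for library hairpins. Cy3 fluorescence, with annealed Cy3 and quencher oligos, was imaged on a sequenced MiSeq flow cell in 50 mM Na-HEPES pH 8.0, 25 mM NaCl in 2.5 °C steps up to 60 °C, and normalised to pre-quench Cy3 and to control constructs. Four replicates were combined by inverse variance, and fitted temperatures were raised by 9.35 °C to match UV melts.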

Data set [2] in a line: melting temperature; fluorescence melt of hairpins on a sequencing array, two-state fit, raised by 9.35 °C to match UV melts. As to conditions: sodium 0.088 M. Put shortly: as §1

In the case of GTTTTACGAAAGTATAAC (((.(((....))).))), the folding enthalpy in data set [1] was -23.9 kcal/mol. In data set [2], the Tm was found to be 37.5 °C.
For GTTTTAGAAATAAAAC ((((((....)))))) the same measures were -22.3 kcal/mol and 36.7 °C.
In the case of GTTTTAGGAAACTAAAGC (.(((((....))))).), in data set [1], the folding enthalpy is -15 kcal/mol. The Tm in data set [2] came to 31.5 °C.
Take GTTTTCCGAAAGGAAAC (((.(((....)))))): the folding enthalpy in data set [1] was -13.6 kcal/mol. The Tm in data set [2] came to 47.8 °C.
For GTTTTCGGAAACGAAAAC (((((((....))))))) the same measures were -42.6 kcal/mol and 58.5 °C.
Turning to GTTTTCGGAAACGAGAAC (((.(((....))).))), the folding enthalpy in data set [1] was -27.4 kcal/mol. In data set [2], the Tm was determined as 41.6 °C.
The matching figures for GTTTTGCGAAAGCACAAC (((.(((....))).))): -28.1 kcal/mol and 44.2 °C.
Regarding GTTTTGGGAAACTAAGAC ((.((.(....).)).)), the folding enthalpy in data set [1] was -9.09 kcal/mol. Moreover, the Tm in data set [2] came to 29 °C.
For GTTTTGGGAAACTAGAAC (((.(.(....).).))), the folding enthalpy in data set [1] is -7.83 kcal/mol. Besides, in data set [2], the Tm came out at 23.7 °C.
The matching figures for GTTTTTACGAAAGTAAAC (((..(((....)))))): -17.1 kcal/mol and 29.9 °C.
GTTTTTCGAAAGAAGAAC (((.(((....))).))): the folding enthalpy in data set [1] is -32.5 kcal/mol. For the same sequence, the Tm in data set [2] turned out to be 37.3 °C.
As for GTTTTTGCGAAAGCAAAC (((..(((....)))))), the folding enthalpy in data set [1] is -11.9 kcal/mol. Also, the Tm in data set [2] came out at 35.2 °C.
For the sequence TAAGGGAAACCTTA (((((....))))), the folding enthalpy in data set [1] is -10.6 kcal/mol. Further, the Tm in data set [2] was 29.1 °C.
For the sequence TAATCGAAAGATTA (((((....))))), the folding enthalpy in data set [1] is -15.2 kcal/mol. In addition, in data set [2], the Tm stood at 38.9 °C.
With TACACGAAAGTGTA (((((....))))), the folding enthalpy in data set [1] is -13.7 kcal/mol. In addition, in data set [2], the Tm is 57.8 °C.
Consider TACGGGAAACCGTA (((((....))))), for which the folding enthalpy in data set [1] was -15.8 kcal/mol. Also, in data set [2], the Tm came to 48.5 °C.
Turning to TAGATGAAAATCTA (((((....))))), the folding enthalpy in data set [1] is -10.1 kcal/mol. Also, in data set [2], the Tm is 26.1 °C.
For TAGCTGAAAAGCTA (((((....))))), the folding enthalpy in data set [1] is -14.6 kcal/mol. Moreover, the Tm in data set [2] was 46.9 °C.
For the sequence TAGGAGAAATCCTA (((((....))))), the folding enthalpy in data set [1] is -8.63 kcal/mol. Besides, the Tm in data set [2] is 25.9 °C.
On to TAGGCGAAAGCCTA (((((....))))), for which the folding enthalpy in data set [1] was -12.2 kcal/mol. For the same sequence, in data set [2], the Tm turned out to be 65.5 °C.
For the sequence TAGTCGAAAGACTA (((((....))))), the folding enthalpy in data set [1] was -17.4 kcal/mol. The Tm in data set [2] was 49.6 °C.
With TAGTTGAAAAACTA (((((....))))), in data set [1], the folding enthalpy was -11.8 kcal/mol. Also, the Tm in data set [2] is 27.4 °C.
As to TATGCGAAAGCATA (((((....))))), in data set [1], the folding enthalpy was -13.6 kcal/mol. In addition, the Tm in data set [2] came to 60.1 °C.
For the sequence TATTCGAAAGAATA (((((....))))), the folding enthalpy in data set [1] was -14.3 kcal/mol. Moreover, in data set [2], the Tm was found to be 36.7 °C.
As for TCAACGAAAGTTGA (((((....))))), the folding enthalpy in data set [1] is -17.5 kcal/mol. Besides, in data set [2], the Tm was 52 °C.
For the sequence TCCCAGAAATGGGA (((((....))))), the folding enthalpy in data set [1] was -15.9 kcal/mol. Moreover, the Tm in data set [2] worked out at 43.8 °C.
Consider TCCTTGAAAAAGGA (((((....))))), for which, in data set [1], the folding enthalpy was -11.1 kcal/mol. Further, in data set [2], the Tm came to 35.1 °C.
For TCGAAGAAATTCGA (((((....))))), the folding enthalpy in data set [1] was -11.1 kcal/mol. Moreover, the Tm in data set [2] is 38.7 °C.
Take TCGCTGAAAAGCGA (((((....))))): in data set [1], the folding enthalpy was -17.4 kcal/mol. In addition, in data set [2], the Tm turned out to be 68.8 °C.
For the sequence TCGTAGAAATACGA (((((....))))), the folding enthalpy in data set [1] is -11.6 kcal/mol. Also, in data set [2], the Tm is 41.3 °C.
For the sequence TCTCGGAAACGAGA (((((....))))), the folding enthalpy in data set [1] is -19.6 kcal/mol. The Tm in data set [2] was 47.9 °C.
On to TCTGGGAAACCAGA (((((....))))), for which the folding enthalpy in data set [1] is -15 kcal/mol. The Tm in data set [2] was found to be 47.1 °C.
On to TCTTCGAAAGAAGA (((((....))))), for which the folding enthalpy in data set [1] is -18.8 kcal/mol. For the same sequence, the Tm in data set [2] stood at 45.8 °C.
As to TGAAAGAAATTTCA (((((....))))), in data set [1], the folding enthalpy is -5.86 kcal/mol. Also, in data set [2], the Tm turned out to be 26.4 °C.
Regarding TGATCGAAAGATCA (((((....))))), the folding enthalpy in data set [1] is -21 kcal/mol. In addition, the Tm in data set [2] was 51.3 °C.
For TGCGGGAAACCGCA (((((....))))) the same measures were -15.7 kcal/mol and 66.5 °C.
On to TGCTCGAAAGAGCA (((((....))))), for which, in data set [1], the folding enthalpy was -17.9 kcal/mol. Further, the Tm in data set [2] came to 67.7 °C.
TGGCAGAAATGCCA (((((....))))): the folding enthalpy in data set [1] is -23.3 kcal/mol. Further, in data set [2], the Tm amounted to 54.2 °C.
